Measured values as given in ChEMBL document CHEMBL2169771, “Mechanistic aspects of the photodynamic inactivation of Candida albicans induced by cationic porphyrin derivatives” (Eur J Med Chem, 2012).
Active and inactive are the calls of the source. The calls are words filed in the database; no cut-off is given here.

How the values were obtained:
Candida albicans [1] = test: Antifungal activity against 10^6 CFU/mL Candida albicans PC31 assessed as cell survival at 5 uM preincubated for 30 mins in dark followed by irradiation measured after 30 mins; type: functional
Nucleic Acid [2] = test: Binding affinity to calf thymus DNA assessed as DNA cleavage at 20 uM after 2 hrs irradiation by agarose gel electrophoresis; type: nucleic-acid assay; conditions: Bos taurus
Summary of the method: (§1)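 Calf thymus DNA (1.3 × 10^-4 M, base pairs) was mixed with 20 µM sensitizer in TE buffer (10 mM Tris-HCl, 1 mM EDTA, pH 7.6). Mixtures were irradiated in open tubes with visible light (90 mW/cm²) at room temperature for 1–5 h; dark controls were included. Samples were run on 1% agarose in TBE at 2.9 V/cm for 2 h.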

Candida albicans [3] = test: Photocytotoxicity against Candida albicans PC31 assessed as release of intracellular DNA and protein at 5 uM preincubated for 30 mins in dark followed by irradiation measured after 30 mins by UV-vis spectroscopic analysis; type: functional, organism-based
Summary of the method: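 PC31 cells (~10^7 CFU/mL in 2 mL PBS) were incubated with 5 µM porphyrin for 30 min in the dark, then irradiated 30 min with visible light (162 J/cm²). After centrifugation at 13,000 rpm for 5 min, supernatants were scanned by UV–visible spectroscopy, with absorbance at 260 nm taken as the release read-out. Freeze–thaw lysis in liquid nitrogen gave the positive control.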

Candida albicans [4] = test: Photocytotoxicity against Candida albicans PC31 assessed as change in cell morphology at 5 to 10 uM preincubated for 30 mins in dark followed by irradiation measured after 30 mins by transmission electron microscopy; type: functional, organism-based
Summary of the method: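 PC31 suspensions (~10^7 CFU/mL) were given 5 or 10 µM sensitizer for 30 min in the dark at 37 °C, then irradiated 30 min with visible light (162 J/cm²). Cells were fixed in 4% formaldehyde/2% glutaraldehyde in 0.1 M cacodylate for 2 h, then post-fixed in 1% OsO4. They were acetone-dehydrated, Araldite-embedded, cut at 80–100 nm, stained with uranyl acetate and lead citrate, and imaged by TEM.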

Nucleic Acid [5] = test: Binding affinity to Candida albicans PC31 DNA assessed as genomic DNA cleavage at 5 uM preincubated for 30 mins in dark followed by irradiation measured after 30 mins by agarose gel electrophoresis; type: nucleic-acid assay
Summary of the method: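 PC31 cells (~10^7 CFU/mL in PBS) received 5 µM sensitizer for 30 min at 37 °C in the dark, then 30 min visible light (162 J/cm²). Genomic DNA was extracted with a commercial kit immediately after irradiation. It was run on 1% agarose in TBE (pH 8) at 2.9 V/cm for 2 h beside an irradiated control.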

Candida albicans [6] = test: Antifungal activity against 10^7 CFU/mL Candida albicans PC31 preincubated for 30 mins in dark followed by irradiation measured after 30 mins; type: functional, organism-based; conditions: PC31, light or radiation study
Summary of the method: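 IC50 was derived from PBS suspensions of PC31 (~10^7 CFU/mL) treated with 0.1–10 µM porphyrin for 30 min in the dark at 37 °C. Cells were then irradiated for 30 min with water-filtered visible light from a 150 W lamp. Survival was counted as CFU on Sabouraud agar after ~48 h at 37 °C.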

Candida albicans [7] = test: Antifungal activity against 10^7 CFU/mL Candida albicans PC31 assessed as cell survival at 5 uM preincubated for 30 mins in dark followed by irradiation measured after 30 mins; type: functional
Summary of the method: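 C. albicans PC31 grown overnight in Sabouraud broth at 37 °C to stationary phase, then resuspended in 10 mM PBS pH 7.0 at ~10^7 CFU/mL. Incubated with 5 µM porphyrin for 30 min in the dark at 37 °C. Irradiated 30 min with visible light from a 150 W lamp, water-filtered (fluence 162 J/cm²). CFU counted on Sabouraud agar after ~48 h at 37 °C, plated in triplicate. Three separate experiments, mean ± SD.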

Nucleic Acid [8] = test: Binding affinity to calf thymus DNA assessed as DNA cleavage at 20 uM after 1 hr irradiation by agarose gel electrophoresis; type: nucleic-acid assay; conditions: Bos taurus; summary of the method: as §1
Nucleic Acid [9] = test: Binding affinity to calf thymus DNA by spectrophotometric analysis; type: nucleic-acid assay; conditions: Bos taurus
Summary of the method: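 Absorbance titration: concentrated calf thymus DNA stock was added to ~2 µM porphyrin in PBS. Apparent KDNA was calculated from the Soret-maximum absorbance change, assuming 1:1 stoichiometry and DNA in large excess, via a double-reciprocal fit (1/ΔA vs 1/[DNA]). Three separate experiments, mean ± SD.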

Nucleic Acid [10] = test: Binding affinity to calf thymus DNA assessed as DNA cleavage at 20 uM by agarose gel electrophoresis in absence of irradiation; type: nucleic-acid assay; conditions: Bos taurus; summary of the method: as §1
Nucleic Acid [11] = test: Binding affinity to calf thymus DNA assessed as DNA cleavage at 20 uM after 5 hrs irradiation by agarose gel electrophoresis; type: nucleic-acid assay; conditions: Bos taurus; summary of the method: as §1
Nucleic Acid [12] = test: Binding affinity to calf thymus DNA assessed as reduction in electrophoretic DNA mobility at 20 uM after 1 to 5 hrs irradiation by agarose gel electrophoresis; type: nucleic-acid assay; conditions: Bos taurus
Summary of the method: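 Calf thymus double-stranded DNA (1.3 × 10^-4 M, in base pairs) mixed with 20 μM sensitizer in TE buffer (10 mM Tris-HCl, 1 mM EDTA, pH 7.6). Irradiated with visible light (90 mW/cm²) at room temperature for 1, 2, 3, 4 or 5 h. Samples then run on 1% agarose gels in TBE buffer (pH 8) at 2.9 V/cm for 2 h. Controls: DNA alone, DNA with sensitizer in dark, irradiated DNA.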

Row | Activity (Nucleic Acid [2]) [%] | Activity (Nucleic Acid [5]) | IC50 (Candida albicans [6]) [nM] | Activity (Nucleic Acid [8]) [%] | Kapp (Nucleic Acid [9]) [×10⁵ /M] | Activity (Nucleic Acid [10]) | Activity (Nucleic Acid [11]) [%] | SMILES | log10CFU/ml (Candida albicans [1]) | Activity (Candida albicans [3]) | Activity (Candida albicans [4]) | log10CFU/ml (Candida albicans [7]) | Activity (Nucleic Acid [12])
1 | > 90 | inactive | 230 | 59.3 | 7.5 | – | – | C[N+](C)(C)c1ccc(-c2c3nc(c(-c4ccc([N+](C)(C)C)cc4)c4ccc([nH]4)c(-c4ccc([N+](C)(C)C)cc4)c4nc(c(-c5ccc([N+](C)(C)C)cc5)c5ccc2[nH]5)C=C4)C=C3)cc1 | 5 | inactive | Active | 3.5 | –
2 | – | inactive | 160 | 19.7 | 6.7 | inactive | 50 | C[N+](C)(C)c1ccc(-c2c3nc(c(-c4ccc([N+](C)(C)C)cc4)c4ccc([nH]4)c(-c4ccc([N+](C)(C)C)cc4)c4nc(c(-c5ccc(C(F)(F)F)cc5)c5ccc2[nH]5)C=C4)C=C3)cc1 | 5 | inactive | Active | 3.5 | –

Row | SMILES | Activity (Nucleic Acid [2]) [%] | Activity (Nucleic Acid [5]) | IC50 (Candida albicans [6]) [nM] | Activity (Nucleic Acid [8]) [%] | Kapp (Nucleic Acid [9]) [×10⁵ /M] | Activity (Nucleic Acid [10]) | Activity (Nucleic Acid [11]) [%] | log10CFU/ml (Candida albicans [1]) | Activity (Candida albicans [3]) | Activity (Candida albicans [4]) | log10CFU/ml (Candida albicans [7]) | Activity (Nucleic Acid [12])
3 | C[n+]1ccc(-c2c3nc(c(-c4cc[n+](C)cc4)c4ccc([nH]4)c(-c4cc[n+](C)cc4)c4ccc([nH]4)c(-c4cc[n+](C)cc4)c4nc2C=C4)C=C3)cc1 [TMPYP4] | – | inactive | 410 | – | 4.4 | – | – | 5 | inactive | Active | 3.5 | Active
